The text below walks through data of paper PMC6744591 (Heliyon, 2019).

The nature of data set [1]: Pharmacokinetics: plasma concentration of insulin in diabetic rats. The data set is classed as in vivo. As to conditions: for Tmax: plasma insulin, HPLC-UV.
Data set [2] has as its system alloxan induced diabetes rats. In words: Blood glucose lowering in alloxan-induced diabetic rats. The data set is classed as in vivo, Wister rats. In outline: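 Alloxan at 150 mg/kg i.p. in normal saline given to Wistar rats (~190 g); rats above 120 mg/dl glucose after 5–7 days counted as diabetic. Rats fasted 12 h, water allowed, fasted throughout; 9 per group. […] Basal glucose taken first; tail-vein glucometer readings at set intervals, triplicate averages.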

Regarding insulin [Ins-solu], the Tmax was 3.0 h in data set [1] (oral, 40 IU/kg) and 1.0 h in data set [1] (subcutaneous, 4.0 IU/kg). The same substance showed an AUC in data set [1] (subcutaneous, 4.0 IU/kg, over 12 h, linear trapezoidal rule, mean ± SD, n = 5) of 342.56 ± 30.9 µg/mL/h. For the same substance, the “decrease in blood glucose levels” value in data set [2] (fasted, oral, 40.0 I.U/kg, glucometer, % of initial level) was 1–2%. In addition, in data set [2] (fasted, subcutaneous, 4.0 I.U/kg, at 4 h), the “maximum decrease in blood glucose levels” value was more than 60%. For the same substance, the “time for which decrease in blood glucose level was sustained” value in data set [2] (subcutaneous, 4.0 I.U/kg) is on record as “over 4 h”.
